# Results published in ChEMBL document CHEMBL1938276, “Design and synthesis of 2-heterocyclyl-3-arylthio-1H-indoles as potent tubulin polymerization and cell growth inhibitors with improved metabolic stability” (J Med Chem, 2011).
# Activity calls are given as the source filed them. No cut-off for these calls is given here.
# Tests used:
# Liver microsomes = test: Metabolic stability in human liver microsomes assessed as compound remaining after 30 mins by LC-MS/MS analysis; type: ADME, Microsome; conditions: 0.5 h
# Procedure, shortened: (§1)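 Compound at 1 μM final, in duplicate, preincubated 10 min at 37 °C with liver microsomes (0.5 mg/mL final) in potassium phosphate buffer pH 7.4 with 3 mM MgCl2; started with NADP/glucose-6-phosphate/G6P dehydrogenase. Samples taken 0–30 min, quenched in acetonitrile, quantified by LC-MS/MS; percent remaining at 30 min versus time zero peak area; no-cofactor control included.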
# Liver = test: Metabolic stability in mouse liver microsomes assessed as compound remaining after 30 mins by LC-Ms/Ms analysis; type: ADME, Microsome; conditions: 0.5 h; procedure, shortened: as §1
# [1] = Growth inhibition of doxorubicin-resistant human NCI-ADR-RES cells overexpressing P-glycoprotein after 96 hrs; type: functional, cell-based
# [2] = Cmax in nude CD-1 mouse at 5 mg/kg, iv by UPLC analysis; type: ADME, organism-based; design: dose 5 mg/kg, route intravenous; conditions: in vivo
# Procedure, shortened: (§2)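 Male nude CD-1 mice, 4 weeks old; single iv rapid bolus 5 mg/kg in 3% DMSO + 30% PEG400 + 0.9% NaCl, or oral gavage 15 mg/kg in 5% DMSO + 20% PEG400 + water. Blood sampled at multiple times after dosing; plasma proteins precipitated, samples stored at −80 °C, quantified by UPLC-ESI triple-quadrupole MS/MS.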
# [3] = AUC ( 0 to infinity) in nude CD-1 mouse at 5 mg/kg, iv by UPLC analysis; type: ADME, organism-based; design: time infinity, dose 5 mg/kg, route intravenous; conditions: plasma; procedure, shortened: as §2
# Mus musculus [4] = test: Volume of distribution at steady state in nude CD-1 mouse at 5 mg/kg, iv and 15 mg/kg, po by UPLC analysis; type: ADME, organism-based; conditions: in vivo; procedure, shortened: as §2
# [5] = Cmax in nude CD-1 mouse at 15 mg/kg, po by UPLC analysis; type: ADME, organism-based; design: dose 15 mg/kg, route oral; conditions: in vivo; procedure, shortened: as §2
# [6] = Tmax in nude CD-1 mouse at 15 mg/kg, po by UPLC analysis; type: ADME, organism-based; design: dose 15 mg/kg, route oral; conditions: in vivo; procedure, shortened: as §2
# [7] = AUC ( 0 to infinity) in nude CD-1 mouse at 15 mg/kg, po by UPLC analysis; type: ADME, organism-based; design: time infinity, dose 15 mg/kg, route oral; conditions: plasma; procedure, shortened: as §2
# Mus musculus [8] = test: Oral bioavailability in nude CD-1 mouse at 15 mg/kg by UPLC analysis; type: ADME, organism-based; conditions: in vivo; procedure, shortened: as §2
# HeLa [9] = test: Cell cycle arrest in human HeLa cells assessed as accumulation at G2/M phase at 20 nM after 24 hrs by propidium iodide staining based flow cytometry analysis (reference value: 0.10 %); type: functional
# HeLa [10] = test: Induction of mitotic arrest in human HeLa cells assessed as accumulation at G2/M phase at 2 to 20 nM after 24 hrs by flow cytometry analysis relative to control; type: functional, cell-based
# HeLa [11] = test: Induction apoptosis in human HeLa cells at 10 nM after 24 hrs by Annexin V-based flow cytometry analysis; type: functional, cell-based
# HeLa [12] = test: Induction apoptosis in human HeLa cells at 20 nM after 24 hrs by Annexin V-based flow cytometry analysis; type: functional, cell-based
# HeLa [13] = test: Induction apoptosis in human HeLa cells assessed as caspase -3 activity at 100 nM after 24 hrs by single-cell immunofluorescence assay; type: functional, cell-based
# OVCAR-8 = test: cells; conditions: Homo sapiens, OVCAR-8, 96 h
# HeLa [14] = test: Induction apoptosis in human HeLa cells at 20 nM after 24 hrs by Annexin V-based flow cytometry analysis
# HT-29 = test: Antiproliferative activity against human HT-29 cells assessed as growth inhibition after 48 hrs by MTT assay; type: functional, cell-based; conditions: HT-29, 48 h
# A549 = test: Antiproliferative activity against human A549 cells assessed as growth inhibition after 48 hrs by MTT assay; conditions: A549, 48 h
# [15] = Growth inhibition of human HSMC cells after 48 hrs by MTT assay; type: cell-based
# A10 = test: Growth inhibition of rat A10 cells after 48 hrs by MTT assay; type: cell-based; conditions: A10, 48 h
# [16] = Growth inhibition of potorous tridactylus PtK2 cells after 48 hrs by MTT assay; type: cell-based; conditions: PtK2, 48 h
# HUVEC = test: Growth inhibition of HUVEC cells after 48 hrs by MTT assay; type: cell-based; conditions: Homo sapiens
smiles,measurement,setting,value
CCOc1ccc2ccc(=O)oc2c1 [ETHOXYCOUMARIN],Stability,Liver microsomes,6.6%
same,Stability,Liver,0.07%
CCC1=C[C@@H]2CN(C1)Cc1c([nH]c3ccccc13)[C@@](C(=O)OC)(c1cc3c(cc1OC)N(C)[C@H]1[C@@](O)(C(=O)OC)[C@H](OC(C)=O)[C@]4(CC)C=CCN5CC[C@]31[C@@H]54)C2 [VINORELBINE],IC50,[1],5000 nM
COc1cc(Sc2c(-c3cc[nH]c3)[nH]c3ccccc23)cc(OC)c1OC,Cmax,[2],35.7 ng/mL
same,AUC(0-inf),[3],2910 ng·h/mL
same,Vdss,Mus musculus [4],1.59 L/kg
same,Cmax,[5],1340 ng/mL
same,Tmax,[6],2 h
same,AUC(0-inf),[7],9720 ng·h/mL
same,F,Mus musculus [8],110%
CC[C@]1(O)C[C@@H]2CN(CCc3c([nH]c4ccccc34)[C@@](C(=O)OC)(c3cc4c(cc3OC)N(C)[C@H]3[C@@](O)(C(=O)OC)[C@H](OC(C)=O)[C@]5(CC)C=CCN6CC[C@]43[C@@H]65)C2)C1 [VINBLASTINE],Activity,HeLa [9],80%
same,Activity,HeLa [10],Active
same,Activity,HeLa [11],Active
same,Activity,HeLa [12],Active
same,Activity,HeLa [13],Active
same,IC50,OVCAR-8,15 nM
same,Activity,HeLa [14],Active
COc1ccc(/C=C\c2cc(OC)c(OC)c(OC)c2)cc1O [COMBRETASTATIN A4],IC50,HT-29,> 10000 nM
same,IC50,A549,> 10000 nM
same,IC50,[15],5 nM
same,IC50,A10,1 nM
same,IC50,[16],3 nM
same,IC50,HUVEC,1 nM
same,Activity,HeLa [9],80%
same,Activity,HeLa [10],Active
same,Activity,HeLa [11],Active
same,Activity,HeLa [12],Active
same,Activity,HeLa [13],Active
same,Activity,HeLa [14],Active
CC(=O)O[C@H]1C(=O)[C@@]2(C)[C@H]([C@H](OC(=O)c3ccccc3)[C@]3(O)C[C@H](OC(=O)[C@H](O)[C@@H](NC(=O)c4ccccc4)c4ccccc4)C(C)=C1C3(C)C)[C@]1(OC(C)=O)CO[C@@H]1C[C@@H]2O [PACLITAXEL],IC50,OVCAR-8,2 nM
